Measured values reported in ChEMBL document CHEMBL2203123, “Synthesis and biological evaluation of some hydrazone derivatives as new anticandidal and anticancer agents” (Eur J Med Chem, 2012).
≈ marks a conversion by molar mass, not a printed value.

Legend:
Salmonella typhimurium [1] = assay: Genotoxicity against Salmonella typhimurium TA100 assessed as fold increase in revertants at 0.156 mg/ml after 90 mins by Ames MPF test in presence of S9 fraction relative to baseline; type: toxicity, organism-based; conditions: salmonella enterica subsp. enterica serovar typhimurium, s9, 1.5 h
How it was run: (§1)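 Ames MPF fluctuation test, TA98 and TA100: overnight cultures reincubated 90 min, then exposed 90 min at 37 °C to compounds at 0.156-5 mg/mL (in DMSO) with or without 4.5% v/v S9; indicator medium added, 48 wells per sample scored yellow after 48 h, triplicate. Fold over baseline = mean positive wells / (mean of DMSO control + 1 SD).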

Salmonella typhimurium [2] = assay: Genotoxicity against Salmonella typhimurium TA1535/pSK1002 assessed as induction ratio at 2.5 mg/ml by umuC assay in presence of S9 fraction; type: toxicity, organism-based; conditions: salmonella enterica subsp. enterica serovar typhimurium
How it was run: (§2)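 umuC Easy CS: TA1535/pSK1002 grown overnight in ampicillin TG medium at 37 °C, then exposed 2 h at 37 °C to compounds at 5, 2.5, 1.25, 0.63 mg/mL with or without S9. Diluted into fresh medium for 2 h growth (OD600), then β-galactosidase with ONPG 30 min at 28 °C, OD420. Positive controls 2-aminoanthracene (+S9), […] (−S9).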

Candida albicans [3] = assay: Antifungal activity against Candida albicans ATCC 10231 after 24 hrs by microdilution susceptibility assay; type: functional; conditions: ATCC 10231, 24 h
How it was run: (§3)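 Broth microdilution in Mueller Hinton Broth, compounds from DMSO stocks diluted serially; inocula standardized to 10^6 CFU/mL (McFarland 0.5) from overnight MHB cultures. Plates held 37 °C for 24 h; MIC taken as first well without turbidity, aided by 1% tetrazolium violet added for 3 h at 37 °C. Ketoconazole reference.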

Candida parapsilosis = assay: Antifungal activity against Candida parapsilosis NRRL Y-12696 after 24 hrs by microdilution susceptibility assay; type: functional; conditions: Lodderomyces parapsilosis, NRRL Y-12696, 24 h; how it was run: as §3
Salmonella typhimurium [4] = assay: Genotoxicity against Salmonella typhimurium TA1535/pSK1002 assessed as growth factor ratio at 0.63 mg/ml by umuC assay in absence of S9 fraction; type: toxicity, organism-based; conditions: salmonella enterica subsp. enterica serovar typhimurium; how it was run: as §2
Salmonella typhimurium [5] = assay: Genotoxicity against Salmonella typhimurium TA98 assessed as fold increase in revertants at 0.3125 mg/ml after 90 mins by Ames MPF test in presence of S9 fraction relative to baseline; type: toxicity, organism-based; conditions: salmonella enterica subsp. enterica serovar typhimurium, s9, 1.5 h; how it was run: as §1
Salmonella typhimurium [6] = assay: Genotoxicity against Salmonella typhimurium TA98 assessed as fold increase in revertants at 0.625 mg/ml after 90 mins by Ames MPF test in absence of S9 fraction relative to baseline; type: toxicity, organism-based; conditions: salmonella enterica subsp. enterica serovar typhimurium, 1.5 h; how it was run: as §1
Candida albicans [7] = assay: Antifungal activity against Candida albicans ATCC 90028 after 24 hrs by microdilution susceptibility assay; type: functional; conditions: ATCC 90028, 24 h; how it was run: as §3
[8] = Genotoxicity against Salmonella typhimurium TA1535/pSK1002 assessed as induction ratio at 1.25 mg/ml by umuC assay in presence of S9 fraction; type: toxicity, organism-based; conditions: salmonella enterica subsp. enterica serovar typhimurium, Salmonella typhimurium TA1535/pSK1002 with S9 fraction; how it was run: as §2
[9] = Genotoxicity against Salmonella typhimurium TA1535/pSK1002 assessed as induction ratio at 1.25 mg/ml by umuC assay in absence of S9 fraction; type: toxicity, organism-based; conditions: salmonella enterica subsp. enterica serovar typhimurium, Salmonella typhimurium TA1535/pSK1002 without S9 fraction; how it was run: as §2
Salmonella typhimurium [10] = assay: Genotoxicity against Salmonella typhimurium TA100 assessed as fold increase in revertants at 2.5 mg/ml after 90 mins by Ames MPF test in presence of S9 fraction relative to baseline; type: toxicity, organism-based; conditions: salmonella enterica subsp. enterica serovar typhimurium, s9, 1.5 h; how it was run: as §1
Salmonella typhimurium [11] = assay: Genotoxicity against Salmonella typhimurium TA98 assessed as fold increase in revertants at 2.5 mg/ml after 90 mins by Ames MPF test in presence of S9 fraction relative to baseline; type: toxicity, organism-based; conditions: salmonella enterica subsp. enterica serovar typhimurium, s9, 1.5 h; how it was run: as §1
Salmonella typhimurium [12] = assay: Genotoxicity against Salmonella typhimurium TA100 assessed as fold increase in revertants at 0.625 mg/ml after 90 mins by Ames MPF test in absence of S9 fraction relative to baseline; type: toxicity, organism-based; conditions: salmonella enterica subsp. enterica serovar typhimurium, 1.5 h; how it was run: as §1
Salmonella typhimurium [13] = assay: Genotoxicity against Salmonella typhimurium TA100 assessed as fold increase in revertants at 0.3125 mg/ml after 90 mins by Ames MPF test in absence of S9 fraction relative to baseline; type: toxicity, organism-based; conditions: salmonella enterica subsp. enterica serovar typhimurium, 1.5 h; how it was run: as §1
Salmonella typhimurium [14] = assay: Genotoxicity against Salmonella typhimurium TA98 assessed as fold increase in revertants at 5 mg/ml after 90 mins by Ames MPF test in absence of S9 fraction relative to baseline; type: toxicity, organism-based; conditions: salmonella enterica subsp. enterica serovar typhimurium, 1.5 h; how it was run: as §1
Salmonella typhimurium [15] = assay: Genotoxicity against Salmonella typhimurium TA1535/pSK1002 assessed as growth factor ratio at 2.5 mg/ml by umuC assay in absence of S9 fraction; type: toxicity, organism-based; conditions: salmonella enterica subsp. enterica serovar typhimurium; how it was run: as §2
Salmonella typhimurium [16] = assay: Genotoxicity against Salmonella typhimurium TA100 assessed as fold increase in revertants at 2.5 mg/ml after 90 mins by Ames MPF test in absence of S9 fraction relative to baseline; type: toxicity, organism-based; conditions: salmonella enterica subsp. enterica serovar typhimurium, 1.5 h; how it was run: as §1
Salmonella typhimurium [17] = assay: Genotoxicity against Salmonella typhimurium TA100 assessed as fold increase in revertants at 0.3125 mg/ml after 90 mins by Ames MPF test in presence of S9 fraction relative to baseline; type: toxicity, organism-based; conditions: salmonella enterica subsp. enterica serovar typhimurium, s9, 1.5 h; how it was run: as §1
Nakaseomyces glabratus = assay: Antifungal activity against Candida glabrata Anadolu University clinical isolate after 24 hrs by microdilution susceptibility assay; type: functional; how it was run: as §3
Salmonella typhimurium [18] = assay: Genotoxicity against Salmonella typhimurium TA100 assessed as fold increase in revertants at 5 mg/ml after 90 mins by Ames MPF test in absence of S9 fraction relative to baseline; type: toxicity, organism-based; conditions: salmonella enterica subsp. enterica serovar typhimurium, 1.5 h; how it was run: as §1
Salmonella typhimurium [19] = assay: Genotoxicity against Salmonella typhimurium TA100 assessed as fold increase in revertants at 1.25 mg/ml after 90 mins by Ames MPF test in absence of S9 fraction relative to baseline; type: toxicity, organism-based; conditions: salmonella enterica subsp. enterica serovar typhimurium, 1.5 h; how it was run: as §1
A549 = assay: Cytotoxicity against human A549 cells after 24 hrs by XTT assay; type: functional, cell-based; conditions: A549, 24 h
How it was run: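 A549 cells in RPMI 1640 with 10% fetal calf serum, penicillin/streptomycin, 37 °C, 5% CO2; 20,000 cells/well seeded, after 24 h exposed to compounds at 0.00316 µM-10 mM for 24 h. XTT mitochondrial activity read at 480 nm (reference 680 nm) after 3 h; % inhibition per concentration, IC50 by non-linear regression.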

[20] = Genotoxicity against Salmonella typhimurium TA1535/pSK1002 assessed as induction ratio at 5 mg/ml by umuC assay in absence of S9 fraction; type: toxicity, organism-based; conditions: salmonella enterica subsp. enterica serovar typhimurium, Salmonella typhimurium TA1535/pSK1002 without S9 fraction; how it was run: as §2
Salmonella typhimurium [21] = assay: Genotoxicity against Salmonella typhimurium TA98 assessed as fold increase in revertants at 1.25 mg/ml after 90 mins by Ames MPF test in presence of S9 fraction relative to baseline; type: toxicity, organism-based; conditions: salmonella enterica subsp. enterica serovar typhimurium, s9, 1.5 h; how it was run: as §1
Salmonella typhimurium [22] = assay: Genotoxicity against Salmonella typhimurium TA98 assessed as fold increase in revertants at 5 mg/ml after 90 mins by Ames MPF test in presence of S9 fraction relative to baseline; type: toxicity, organism-based; conditions: salmonella enterica subsp. enterica serovar typhimurium, s9, 1.5 h; how it was run: as §1
Salmonella typhimurium [23] = assay: Genotoxicity against Salmonella typhimurium TA1535/pSK1002 assessed as growth factor ratio at 1.25 mg/ml by umuC assay in presence of S9 fraction; type: toxicity, organism-based; conditions: salmonella enterica subsp. enterica serovar typhimurium; how it was run: as §2
Salmonella typhimurium [24] = assay: Genotoxicity against Salmonella typhimurium TA1535/pSK1002 assessed as growth factor ratio at 5 mg/ml by umuC assay in absence of S9 fraction; type: toxicity, organism-based; conditions: salmonella enterica subsp. enterica serovar typhimurium; how it was run: as §2

Q: With `CN(C)c1ccc(/C=N/NC(=O)CSc2nnnn2C)cc1` as the compound, how does the “fold change (FC)” value (Salmonella typhimurium [1]) read?
A: 0.33

Q: What about the Ratio (Salmonella typhimurium [2]) of the same compound?
A: 0.598

Q: And the MIC (Candida albicans [3])?
A: 125 µg/mL (≈ 391 µM)

Q: What about the MIC (Candida parapsilosis) of the same compound?
A: 500 µg/mL (≈ 1570 µM)

Q: And the Ratio (Salmonella typhimurium [4])?
A: 0.962

Q: And the “fold change (FC)” value (Salmonella typhimurium [5])?
A: 0.57

Q: What about the “fold change (FC)” value (Salmonella typhimurium [6]) of the same compound?
A: 1.59

Q: And the MIC (Candida albicans [7])?
A: 50 µg/mL (≈ 157 µM)

Q: What about the fold induction at 1.25 mg/ml [8] of the same compound?
A: 0.67

Q: And the fold induction at 1.25 mg/ml [9]?
A: 1.13

Q: And the “fold change (FC)” value (Salmonella typhimurium [10])?
A: 0.15

Q: What about the “fold change (FC)” value (Salmonella typhimurium [11]) of the same compound?
A: 1.14

Q: What about the “fold change (FC)” value (Salmonella typhimurium [12]) of the same compound?
A: 1.38

Q: What about the “fold change (FC)” value (Salmonella typhimurium [13]) of the same compound?
A: 1.19

Q: What about the “fold change (FC)” value (Salmonella typhimurium [14]) of the same compound?
A: 0

Q: What about the Ratio (Salmonella typhimurium [15]) of the same compound?
A: 1.743

Q: What about the “fold change (FC)” value (Salmonella typhimurium [16]) of the same compound?
A: 1.14

Q: What about the “fold change (FC)” value (Salmonella typhimurium [17]) of the same compound?
A: 0.47

Q: What about the MIC (Nakaseomyces glabratus) of the same compound?
A: 50 µg/mL (≈ 157 µM)

Q: And the “fold change (FC)” value (Salmonella typhimurium [18])?
A: 0.81

Q: And the “fold change (FC)” value (Salmonella typhimurium [19])?
A: 1

Q: And the IC50 (A549)?
A: 100 µM

Q: What about the fold induction at 5 mg/ml [20] of the same compound?
A: 0.565

Q: And the “fold change (FC)” value (Salmonella typhimurium [21])?
A: 0.86

Q: And the “fold change (FC)” value (Salmonella typhimurium [22])?
A: 0.86

Q: What about the Ratio (Salmonella typhimurium [23]) of the same compound?
A: 1.538

Q: And the Ratio (Salmonella typhimurium [24])?
A: 2.781
